Experimental data reported in ChEMBL document CHEMBL4818995, “Dual nicotinamide phosphoribosyltransferase and epidermal growth factor receptor inhibitors for the treatment of cancer” (Eur J Med Chem, 2021).

Tests used:
[1] = biological target: Epidermal growth factor receptor (Homo sapiens, UniProt P00533); test: Inhibition of N-terminal GST-tagged human recombinant EGFR cytoplasmic domain (668 to 1210 residues) expressed in baculovirus expression system by Z'-LYTE kinase assay
[2] = biological target: Epidermal growth factor receptor (Homo sapiens, UniProt P00533, T790M); test: Inhibition of N-terminal GST-tagged human recombinant EGFR T790M mutant (668 to 1210 residues) expressed in baculovirus expression system by Z'-LYTE kinase assay
[3] = biological target: Epidermal growth factor receptor (Homo sapiens, UniProt P00533, L861Q); test: Inhibition of N-terminal GST-tagged human recombinant EGFR L861Q mutant (668 to 1210 residues) expressed in baculovirus expression system by Z'-LYTE kinase assay
[4] = biological target: Epidermal growth factor receptor (Homo sapiens, UniProt P00533, L858R); test: Inhibition of N-terminal GST-tagged human recombinant EGFR L858R mutant (668 to 1210 residues) expressed in baculovirus expression system by Z'-LYTE kinase assay
Huh-7 = test: Antiproliferative activity against human Huh-7 cells assessed as inhibition of cell growth after 72 hrs by CCK8 assay; assay type: functional, cell-based
Outline: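 Cells kept in RPMI or DMEM with 10% FBS and 1% penicillin/streptomycin, 37 °C, 5% CO2. Plated at 400-800 cells/well, treated with a range of test concentrations or vehicle for 72 h. CCK8 reagent added, absorbance read at 450 nm.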

NCI-H1975 = test: Antiproliferative activity against human NCI-H1975 cells harboring EGFR L858R/T790M double mutant assessed as inhibition of cell growth; assay type: functional
[5] = Toxicity in BALB/c nude mouse xenografted with human NCI-H1975 cells assessed as changes in body weight at 60 mg/kg, iv administered 5 days a week for 3 weeks; assay type: organism-based; details: in vivo, 504 h
Outline: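 Female BALB/c nude mice aged 4-6 weeks, H1975 cells (3 × 10^6 in 0.1 ml RPMI-1640) implanted subcutaneously in the right flank. At day 12, tumors ~150 mm3, mice grouped n=6. […] Test agent in 5% ethanol/5% DMSO/10% Cremophor EL/80% saline at 60 mg/kg i.v. five times weekly. Vehicle group received i.v. vehicle. Tumor and body weight recorded daily by caliper; TV = width² × length × 0.5. Mean ± SD, Student's t-test.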

K562 = test: Antiproliferative activity against human K562 cells assessed as inhibition of cell growth after 72 hrs by CCK8 assay; details: K562, 72 h
MCF7 = test: Antiproliferative activity against human MCF-7 cells assessed as inhibition of cell growth after 72 hrs by CCK8 assay; details: MCF7, 72 h

Chain of Epidermal growth factor receptor (Homo sapiens, UniProt P00533) (P00533 whole entry, the tested form may be a part): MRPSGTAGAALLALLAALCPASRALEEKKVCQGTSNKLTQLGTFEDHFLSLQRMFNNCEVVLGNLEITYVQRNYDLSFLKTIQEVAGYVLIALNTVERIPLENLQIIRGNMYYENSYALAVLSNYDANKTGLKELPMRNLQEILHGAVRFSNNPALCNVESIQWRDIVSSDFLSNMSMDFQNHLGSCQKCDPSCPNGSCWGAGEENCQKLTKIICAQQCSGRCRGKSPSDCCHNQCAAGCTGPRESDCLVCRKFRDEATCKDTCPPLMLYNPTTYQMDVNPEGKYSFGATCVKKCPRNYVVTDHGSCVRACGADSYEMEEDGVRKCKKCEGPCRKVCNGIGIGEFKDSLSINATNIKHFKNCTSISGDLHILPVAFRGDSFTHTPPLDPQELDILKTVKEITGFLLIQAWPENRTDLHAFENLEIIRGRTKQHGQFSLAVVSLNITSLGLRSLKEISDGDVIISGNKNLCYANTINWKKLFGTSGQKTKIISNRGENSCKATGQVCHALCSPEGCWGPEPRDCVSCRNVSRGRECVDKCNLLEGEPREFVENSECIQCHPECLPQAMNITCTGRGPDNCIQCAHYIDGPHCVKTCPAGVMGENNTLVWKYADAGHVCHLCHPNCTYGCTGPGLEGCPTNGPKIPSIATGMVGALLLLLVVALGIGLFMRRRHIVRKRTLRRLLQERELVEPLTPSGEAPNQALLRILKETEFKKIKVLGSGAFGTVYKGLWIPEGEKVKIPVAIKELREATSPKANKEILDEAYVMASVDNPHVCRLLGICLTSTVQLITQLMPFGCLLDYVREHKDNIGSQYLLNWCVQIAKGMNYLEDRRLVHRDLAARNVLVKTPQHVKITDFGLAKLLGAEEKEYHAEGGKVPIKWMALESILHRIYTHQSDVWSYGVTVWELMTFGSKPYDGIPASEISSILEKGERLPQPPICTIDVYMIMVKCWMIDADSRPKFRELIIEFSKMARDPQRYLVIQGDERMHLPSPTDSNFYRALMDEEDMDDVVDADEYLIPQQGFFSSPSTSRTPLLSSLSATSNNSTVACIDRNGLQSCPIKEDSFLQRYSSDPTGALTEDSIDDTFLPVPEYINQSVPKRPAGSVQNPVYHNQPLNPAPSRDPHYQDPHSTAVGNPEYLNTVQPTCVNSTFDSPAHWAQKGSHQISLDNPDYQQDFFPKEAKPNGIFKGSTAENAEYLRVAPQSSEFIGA
Chain of Epidermal growth factor receptor (Homo sapiens, UniProt P00533, L861Q) (P00533 25-1210 L861Q limits assumed): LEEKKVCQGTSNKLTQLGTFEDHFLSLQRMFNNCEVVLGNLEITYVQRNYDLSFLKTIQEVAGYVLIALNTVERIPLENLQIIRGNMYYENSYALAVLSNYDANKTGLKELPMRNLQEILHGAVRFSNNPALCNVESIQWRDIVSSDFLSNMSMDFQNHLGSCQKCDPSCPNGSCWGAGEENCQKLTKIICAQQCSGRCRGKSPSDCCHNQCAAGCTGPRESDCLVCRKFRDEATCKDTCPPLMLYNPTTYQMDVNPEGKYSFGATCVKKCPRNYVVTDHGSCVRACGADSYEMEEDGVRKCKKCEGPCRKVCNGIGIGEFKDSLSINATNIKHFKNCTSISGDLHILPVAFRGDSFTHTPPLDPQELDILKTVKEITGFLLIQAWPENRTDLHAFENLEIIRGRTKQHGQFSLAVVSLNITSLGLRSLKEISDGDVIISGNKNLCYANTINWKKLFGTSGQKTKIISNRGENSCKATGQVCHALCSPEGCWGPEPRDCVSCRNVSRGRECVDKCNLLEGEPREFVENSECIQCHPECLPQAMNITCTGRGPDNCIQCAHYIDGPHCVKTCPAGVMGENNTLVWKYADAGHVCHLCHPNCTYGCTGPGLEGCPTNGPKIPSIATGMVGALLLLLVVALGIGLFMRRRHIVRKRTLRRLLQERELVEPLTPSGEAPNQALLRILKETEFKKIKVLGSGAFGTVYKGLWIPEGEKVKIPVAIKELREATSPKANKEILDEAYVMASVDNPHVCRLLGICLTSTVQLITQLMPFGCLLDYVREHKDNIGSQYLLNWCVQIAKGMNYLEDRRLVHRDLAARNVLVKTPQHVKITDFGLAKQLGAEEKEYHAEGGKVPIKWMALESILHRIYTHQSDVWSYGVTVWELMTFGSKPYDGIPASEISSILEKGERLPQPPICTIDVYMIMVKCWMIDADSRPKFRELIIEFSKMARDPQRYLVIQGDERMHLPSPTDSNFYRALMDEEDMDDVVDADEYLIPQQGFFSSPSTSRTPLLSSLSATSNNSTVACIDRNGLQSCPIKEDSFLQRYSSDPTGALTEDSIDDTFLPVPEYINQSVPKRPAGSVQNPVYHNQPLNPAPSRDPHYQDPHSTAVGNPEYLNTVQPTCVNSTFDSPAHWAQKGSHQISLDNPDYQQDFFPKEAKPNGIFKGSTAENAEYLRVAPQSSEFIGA
Chain of Epidermal growth factor receptor (Homo sapiens, UniProt P00533, T790M) (P00533 25-1210 T790M limits assumed): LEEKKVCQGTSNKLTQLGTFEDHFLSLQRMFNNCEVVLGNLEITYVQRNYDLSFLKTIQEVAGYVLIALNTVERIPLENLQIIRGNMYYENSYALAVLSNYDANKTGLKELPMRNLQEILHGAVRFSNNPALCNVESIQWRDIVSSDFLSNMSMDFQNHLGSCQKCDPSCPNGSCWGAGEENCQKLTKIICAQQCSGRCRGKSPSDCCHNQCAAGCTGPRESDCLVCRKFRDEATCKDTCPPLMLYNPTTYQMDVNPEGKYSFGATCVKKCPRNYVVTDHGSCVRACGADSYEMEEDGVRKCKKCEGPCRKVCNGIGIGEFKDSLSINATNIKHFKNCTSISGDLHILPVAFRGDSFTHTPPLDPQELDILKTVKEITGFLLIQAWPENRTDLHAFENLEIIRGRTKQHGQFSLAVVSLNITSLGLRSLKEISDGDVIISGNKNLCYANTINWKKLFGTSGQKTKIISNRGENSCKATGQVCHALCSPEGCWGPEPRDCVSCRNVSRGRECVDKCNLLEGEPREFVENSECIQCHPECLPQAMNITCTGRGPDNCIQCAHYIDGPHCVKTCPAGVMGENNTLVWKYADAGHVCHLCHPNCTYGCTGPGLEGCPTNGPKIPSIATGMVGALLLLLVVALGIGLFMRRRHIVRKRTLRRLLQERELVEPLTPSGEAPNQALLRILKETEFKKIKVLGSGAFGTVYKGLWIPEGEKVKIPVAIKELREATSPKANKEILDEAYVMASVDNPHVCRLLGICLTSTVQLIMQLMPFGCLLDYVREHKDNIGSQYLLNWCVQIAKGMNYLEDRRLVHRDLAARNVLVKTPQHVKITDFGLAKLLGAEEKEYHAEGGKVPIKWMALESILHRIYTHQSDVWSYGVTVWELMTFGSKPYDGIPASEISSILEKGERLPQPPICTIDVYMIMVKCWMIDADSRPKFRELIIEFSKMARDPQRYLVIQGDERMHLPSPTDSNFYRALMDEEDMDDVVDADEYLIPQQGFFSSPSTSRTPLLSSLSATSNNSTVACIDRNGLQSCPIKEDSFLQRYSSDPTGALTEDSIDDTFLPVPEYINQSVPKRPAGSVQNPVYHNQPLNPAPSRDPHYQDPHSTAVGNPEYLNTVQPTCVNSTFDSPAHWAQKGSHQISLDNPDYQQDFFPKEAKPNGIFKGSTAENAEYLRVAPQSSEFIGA
Chain of Epidermal growth factor receptor (Homo sapiens, UniProt P00533, L858R) (P00533 25-1210 L858R limits assumed): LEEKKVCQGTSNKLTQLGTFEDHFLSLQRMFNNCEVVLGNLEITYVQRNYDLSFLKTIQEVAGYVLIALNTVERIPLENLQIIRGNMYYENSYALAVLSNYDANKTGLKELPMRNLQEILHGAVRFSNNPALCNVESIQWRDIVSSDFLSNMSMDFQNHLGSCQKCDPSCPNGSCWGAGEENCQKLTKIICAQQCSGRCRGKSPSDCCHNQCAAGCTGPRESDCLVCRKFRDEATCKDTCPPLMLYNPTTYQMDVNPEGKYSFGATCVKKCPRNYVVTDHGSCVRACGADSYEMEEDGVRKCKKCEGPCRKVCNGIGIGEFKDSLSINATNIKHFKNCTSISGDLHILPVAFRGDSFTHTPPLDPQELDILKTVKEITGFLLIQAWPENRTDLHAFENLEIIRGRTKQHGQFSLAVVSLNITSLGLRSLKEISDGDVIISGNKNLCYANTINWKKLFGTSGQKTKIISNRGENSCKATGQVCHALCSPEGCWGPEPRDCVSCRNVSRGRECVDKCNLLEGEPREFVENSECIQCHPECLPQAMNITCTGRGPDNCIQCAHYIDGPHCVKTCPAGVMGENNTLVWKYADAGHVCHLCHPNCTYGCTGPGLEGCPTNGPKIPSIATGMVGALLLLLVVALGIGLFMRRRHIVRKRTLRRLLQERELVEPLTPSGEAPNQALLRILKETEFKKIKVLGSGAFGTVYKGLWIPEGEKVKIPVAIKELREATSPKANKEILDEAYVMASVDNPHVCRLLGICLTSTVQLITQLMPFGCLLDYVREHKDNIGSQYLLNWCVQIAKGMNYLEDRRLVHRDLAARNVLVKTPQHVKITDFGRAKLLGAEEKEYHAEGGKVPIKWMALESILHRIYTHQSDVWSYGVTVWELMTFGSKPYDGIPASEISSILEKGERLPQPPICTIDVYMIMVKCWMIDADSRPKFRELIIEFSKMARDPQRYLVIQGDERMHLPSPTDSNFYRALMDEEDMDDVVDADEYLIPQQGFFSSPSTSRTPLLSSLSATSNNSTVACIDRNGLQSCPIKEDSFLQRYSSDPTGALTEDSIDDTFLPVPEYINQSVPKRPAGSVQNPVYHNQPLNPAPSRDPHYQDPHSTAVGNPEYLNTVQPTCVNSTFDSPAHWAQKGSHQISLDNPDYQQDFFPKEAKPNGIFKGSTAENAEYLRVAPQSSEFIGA

Row | SMILES | IC50 [1] | IC50 [2] | IC50 [3] | IC50 [4] | GI50 (Huh-7) | GI50 (NCI-H1975) | Activity [5] | GI50 (K562) | GI50 (MCF7)
1 | C#Cc1cccc(Nc2ncnc3cc(OC)c(OCCCCCN/C(=N\C#N)Nc4ccncc4)cc23)c1 | 0.23 nM | 153 nM | 0.26 nM | 0.26 nM | 1.64 nM | 78.3 nM | Non-Toxic | 38 nM | 0.1 nM
2 | C#Cc1cccc(Nc2ncnc3cc(OC)c(OCCCCCN/C(=N\C#N)Nc4cccnc4)cc23)c1 | 0.52 nM | 228 nM | 0.46 nM | 0.41 nM | 62.9 nM |  |  | 175 nM | 0.98 nM
3 | C#Cc1cccc(Nc2ncnc3cc(OC)c(OCCCCCCCN/C(=N\C#N)Nc4cccnc4)cc23)c1 | 0.538 nM | 448 nM | 0.49 nM | 0.48 nM | 9.94 nM |  |  | 42.1 nM | 0.63 nM
4 | C#Cc1cccc(Nc2ncnc3cc(OC)c(OCCCCCCN/C(=N\C#N)Nc4ccncc4)cc23)c1 | 0.35 nM | 323 nM | 0.36 nM | 0.32 nM | 1.87 nM |  |  | 7.47 nM | 0.15 nM
5 | C#Cc1cccc(Nc2ncnc3cc(OC)c(OCCCCCCCN/C(=N\C#N)Nc4ccncc4)cc23)c1 | 0.473 nM | 581 nM | 0.55 nM | 0.46 nM | 1.81 nM |  |  | 50.9 nM | 0.21 nM
6 | C#Cc1cccc(Nc2ncnc3cc(OC)c(OCCCCCCN/C(=N\C#N)Nc4cccnc4)cc23)c1 | 0.32 nM | 326 nM | 0.38 nM | 0.38 nM |  |  |  | 24.6 nM | 0.16 nM
7 | CC(=O)O[C@H]1C(=O)[C@@]2(C)[C@H]([C@H](OC(=O)c3ccccc3)[C@]3(O)C[C@H](OC(=O)[C@H](O)[C@@H](NC(=O)c4ccccc4)c4ccccc4)C(C)=C1C3(C)C)[C@]1(OC(C)=O)CO[C@@H]1C[C@@H]2O [PACLITAXEL] |  |  |  |  | 7.41 nM |  |  | 2.76 nM | 4.85 nM
